This passage reports Activity, IC50 and MIC results from ChEMBL document CHEMBL2406982, “Structure-activity relationships of new cyanothiophene inhibitors of the essential peptidoglycan biosynthesis enzyme MurF” (Eur J Med Chem, 2013).

For assay [1], the system named is Staphylococcus aureus. The assay can be described thus: Antimicrobial activity against Staphylococcus aureus SH1000 by broth microdilution method. The format is functional, organism-based. Put shortly: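 MIC by broth microdilution in Mueller-Hinton broth following CLSI guidelines.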
The test system of assay [2] is Escherichia coli. The assay can be described thus: Antimicrobial activity against Escherichia coli AB734 by broth microdilution method. The class given is functional, organism-based. Put shortly: (§1)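 Broth microdilution MIC per CLSI guidelines in Mueller-Hinton broth. E. coli 1411 and AB734 were also tested with added polymyxin B nonapeptide to permeabilise the outer membrane.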

The test system of assay [3] is Escherichia coli. Briefly: Antimicrobial activity against Escherichia coli 1411 by broth microdilution method. The format is functional, organism-based. Put shortly: as §1
Assay [4] relates to Staphylococcus aureus. Briefly: Inhibition of Staphylococcus aureus MurF using D-Ala-D-Ala/UMtri-L-Lys as substrate assessed as residual activity at 100 uM after 15 mins by Malachite green method. Put shortly:
(§2)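 S. aureus MurF, purified, assayed in 50 mM Hepes pH 8.0 with 20 mM MgCl2 and 0.005% Triton X-114, with D-Ala-D-Ala, UMtri-L-Lys and ATP. Compound was in DMSO (5% v/v final). After 15 min at 37 °C, Biomol reagent was added and A650 was read 5 min later. Duplicates were run. Residual activity was relative to 5% DMSO controls. IC50 was read as 50% residual activity across seven concentrations.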

Assay [5] deals with Escherichia coli. Briefly: Inhibition of Escherichia coli MurF using D-Ala-D-Ala/UMtri-mDAP as substrate assessed as residual activity at 100 uM after 15 mins by Malachite green method. Put shortly:
(§3)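 Purified E. coli MurF in 50 mM Hepes pH 8.0, 50 mM MgCl2, 0.005% Triton X-114, with D-Ala-D-Ala, UMtri-mDAP and ATP. Compound was added in DMSO (final 5% v/v). Mixtures were incubated 15 min at 37 °C, quenched with Biomol reagent, and absorbance was read at 650 nm after 5 min. Runs were in duplicate. Residual activity was taken versus DMSO-only controls. IC50 came from residual activity at seven concentrations.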

The nature of assay [6]: Inhibition of Streptococcus pneumoniae MurF using D-Ala-D-Ala/UMtri-L-Lys as substrate after 15 mins by Malachite green method. Put shortly:
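Purified S. pneumoniae MurF in 50 mM Hepes pH 8.0, 50 mM MgCl2, 0.005% Triton X-114, with D-Ala-D-Ala, UMtri-L-Lys and ATP. Compound was added in DMSO (5% v/v final). Reactions ran 15 min at 37 °C, were stopped with Biomol malachite green reagent, and A650 was measured after 5 min. Runs were in duplicate. Residual activity was versus DMSO controls. IC50 was from seven concentrations.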

The test system of another assay is Streptococcus pneumoniae. The assay can be described thus: Antimicrobial activity against Streptococcus pneumoniae R6 by broth microdilution method. The class given is functional. Put shortly:
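MIC by CLSI broth microdilution in Mueller-Hinton broth supplemented with 5% (v/v) lysed horse blood.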

The nature of assay [7]: Inhibition of Staphylococcus aureus MurF using D-Ala-D-Ala/UMtri-L-Lys as substrate after 15 mins by Malachite green method. Put shortly:
as §2

Assay [8] in a line: Inhibition of Escherichia coli MurF using D-Ala-D-Ala/UMtri-mDAP as substrate after 15 mins by Malachite green method. Put shortly:
as §3

≈ marks a conversion by molar mass, not a printed value. Calls of active or inactive are those of the source. The rule behind the calls is not given here.

As for `CCOC(=O)C1CCCN(S(=O)(=O)c2cc(C(=O)Nc3sc4c(c3C#N)CCCC4)c(Cl)cc2Cl)C1` (configuration not stated), the result with Staphylococcus aureus [1], in the assay on Escherichia coli [2] and in the assay on Escherichia coli [3] was inactive. In addition, the Activity came out at 93% in the assay with Staphylococcus aureus [4] and 94% in the assay on Escherichia coli [5]. This molecule also had an IC50 in assay [6] of 131 µM.
`COc1ccc(C2CCc3c(sc(NC(=O)c4cc(S(=O)(=O)N5CCOCC5)c(Cl)cc4Cl)c3C#N)C2)cc1` (configuration not stated) returned a minimal inhibitory concentration (MIC) in the assay on Streptococcus pneumoniae of over 128 µg/mL. The result in the assay with Staphylococcus aureus [1], in the assay with Escherichia coli [2] and in the assay with Escherichia coli [3] was inactive. Further, the Activity came out at 85% with Staphylococcus aureus [4] and 90% in the assay on Escherichia coli [5]. This molecule also displayed a half-inhibitory concentration (IC50) in assay [6] of 0.17 µM.
In turn, `N#Cc1c(NC(=O)c2cc(S(=O)(=O)N3CCC(=O)CC3)c(Cl)cc2Cl)sc2c1CCCC2` came in with an MIC against Streptococcus pneumoniae of over 128 µg/mL. Besides, the outcome in the assay on Staphylococcus aureus [1], in the assay with Escherichia coli [2] and in the assay on Escherichia coli [3] was inactive. Besides, the values for the Activity with Staphylococcus aureus [4] and with Escherichia coli [5] were 103% and 102%, respectively. In addition, the IC50 in [6] was 3.37 µM.
In the case of `N#Cc1c(NC(=O)c2cc(S(=O)(=O)N3CCOCC3)c(Cl)cc2Cl)sc2c1CCN(Cc1ccccc1)C2`, the IC50 was found to be 80 µM in assay [7], 109 µM in [8] and 0.64 µM in assay [6]. The minimal inhibitory concentration (MIC) against Streptococcus pneumoniae is over 128 µg/mL. Further, the outcome in the assay on Staphylococcus aureus [1], in the assay with Escherichia coli [2] and with Escherichia coli [3] was inactive.
With `N#Cc1c(NC(=O)c2cc(S(=O)(=O)N3CCOCC3)c(Cl)cc2Cl)sc2c1CCN(Cc1cccc(O)c1)C2`, the half-maximal inhibitory concentration (IC50) in [7] came out at 91 µM; in assay [8], 81 µM; in [6], 0.42 µM. This molecule also came in with an MIC against Streptococcus pneumoniae of 16 µg/mL (≈ 26.3 µM). Also, the result in the assay with Staphylococcus aureus [1], in the assay with Escherichia coli [2] and in the assay with Escherichia coli [3] was inactive.
In the assay with Streptococcus pneumoniae, `N#Cc1c(NC(=O)c2cc(S(=O)(=O)N3CCOCC3)c(Cl)cc2Cl)sc2c1CCN(Cc1cc(O)ccc1O)C2` came in with a minimum inhibitory concentration (MIC) of 32 µg/mL (≈ 51.3 µM). For the same molecule, the result with Staphylococcus aureus [1], with Escherichia coli [2] and in the assay on Escherichia coli [3] was inactive. For the same molecule, the Activity in the assay on Staphylococcus aureus [4] was determined as 79%; in the assay with Escherichia coli [5] it was 81%. The same molecule came in with an IC50 in assay [6] of 2.75 µM.
As to `N#Cc1c(NC(=O)c2cc(S(=O)(=O)N3CCOCC3)c(Cl)cc2Cl)sc2c1CCN(C(=O)c1ccccc1)C2`, the MIC with Streptococcus pneumoniae was over 128 µg/mL. Further, the outcome in the assay with Staphylococcus aureus [1], with Escherichia coli [2] and in the assay with Escherichia coli [3] was inactive. Further, the figures for the Activity with Staphylococcus aureus [4] and with Escherichia coli [5] were 107% and 93%, respectively. Further, the midpoint of inhibition in assay [6], the IC50, lay at 27 µM.
Consider `N#Cc1c(NC(=O)c2cc(S(=O)(=O)N3CCC(O)CC3)c(Cl)cc2Cl)sc2c1CCCC2`, for which the minimal inhibitory concentration (MIC) against Streptococcus pneumoniae came out at 64 µg/mL (≈ 124 µM). Besides, the outcome with Staphylococcus aureus [1], in the assay with Escherichia coli [2] and with Escherichia coli [3] was inactive. The Activity stood at 101% with Staphylococcus aureus [4] and 104% with Escherichia coli [5]. This molecule yielded an IC50 in assay [6] of 10.5 µM.
Take `CC(=O)Oc1ccc(C2CCc3c(sc(NC(=O)c4cc(S(=O)(=O)N5CCOCC5)c(Cl)cc4Cl)c3C#N)C2)cc1` (configuration not stated): the minimum inhibitory concentration (MIC) in the assay on Streptococcus pneumoniae was over 128 µg/mL. Moreover, the result in the assay on Staphylococcus aureus [1], in the assay with Escherichia coli [2] and with Escherichia coli [3] was inactive. The Activity turned out to be 103% with Staphylococcus aureus [4] and 91% in the assay with Escherichia coli [5]. The molecule also had a half-maximal inhibitory concentration (IC50) in assay [6] of 0.12 µM.
The molecule `N#Cc1c(NC(=O)c2cc(S(=O)(=O)N3CCOCC3)c(Cl)cc2Cl)sc2c1CCN(CCC1CCNCC1)C2.O=C(O)C(F)(F)F` showed a minimum inhibitory concentration (MIC) against Streptococcus pneumoniae of over 128 µg/mL. Also, the result in the assay with Staphylococcus aureus [1], with Escherichia coli [2] and with Escherichia coli [3] was inactive. In addition, the Activity with Staphylococcus aureus [4] came to 84%; in the assay on Escherichia coli [5], 93%. In assay [6], this molecule registered a concentration for half-maximal inhibition (IC50) of 0.6 µM.
Consider `N#Cc1ccc(CN2CCc3c(sc(NC(=O)c4cc(S(=O)(=O)N5CCOCC5)c(Cl)cc4Cl)c3C#N)C2)c(F)c1`, for which the IC50 in assay [7] came out at 92 µM; in assay [6], 1.92 µM. Moreover, the MIC against Streptococcus pneumoniae is over 128 µg/mL. Further, the outcome in the assay on Staphylococcus aureus [1], in the assay on Escherichia coli [2] and in the assay with Escherichia coli [3] was inactive. In the assay on Escherichia coli [5], the Activity came to 58%.
`N#Cc1c(NC(=O)c2cc(S(=O)(=O)N3CCOCC3)c(Cl)cc2Cl)sc2c1CCN(Cc1ccc(O)c(O)c1)C2`: the MIC against Streptococcus pneumoniae is over 128 µg/mL. The result in the assay on Staphylococcus aureus [1], in the assay on Escherichia coli [2] and with Escherichia coli [3] was inactive. The Activity is 64% in the assay on Staphylococcus aureus [4] and 78% in the assay with Escherichia coli [5]. Besides, the IC50 in assay [6] turned out to be 0.43 µM.
For the molecule `Cl.N#Cc1c(NC(=O)c2cc(S(=O)(=O)N3CCOCC3)c(Cl)cc2Cl)sc2c1CCNC2`, in the assay with Streptococcus pneumoniae, the MIC came out at 128 µg/mL. In addition, the outcome with Staphylococcus aureus [1], with Escherichia coli [2] and in the assay with Escherichia coli [3] was inactive. Also, the figures for the Activity in the assay on Staphylococcus aureus [4] and in the assay with Escherichia coli [5] were 81% and 94%, respectively. This molecule also had a 50% inhibitory concentration (IC50) in [6] of 47 µM.
For the molecule `N#Cc1c(NC(=O)c2cc(S(=O)(=O)N3CCOCC3)c(Cl)cc2Cl)sc2c1CCN(Cc1ccc(O)cc1)C2`, in the assay on Streptococcus pneumoniae, the MIC was over 128 µg/mL. Besides, the result in the assay with Staphylococcus aureus [1], with Escherichia coli [2] and with Escherichia coli [3] was inactive. The results for the Activity in the assay with Staphylococcus aureus [4] and in the assay on Escherichia coli [5] were 84% and 68%, respectively. The same molecule had a 50% inhibitory concentration (IC50) in [6] of 0.18 µM.
For `N#Cc1c(NC(=O)c2cc(S(=O)(=O)N3CCOCC3)c(Cl)cc2Cl)sc2c1CCN(CC1CCCCC1)C2`, the MIC in the assay with Streptococcus pneumoniae is over 128 µg/mL. In addition, the result in the assay on Staphylococcus aureus [1], in the assay on Escherichia coli [2] and in the assay with Escherichia coli [3] was inactive. Also, the Activity in the assay with Staphylococcus aureus [4] is 64%; with Escherichia coli [5] it was 63%. The molecule further registered an IC50 in assay [6] of 0.46 µM.
On to `N#Cc1c(NC(=O)c2cc(S(=O)(=O)N3CCCC(C(=O)O)C3)c(Cl)cc2Cl)sc2c1CCCC2` (configuration not stated), for which, in the assay on Streptococcus pneumoniae, the minimum inhibitory concentration (MIC) is over 128 µg/mL. The result in the assay on Staphylococcus aureus [1], in the assay with Escherichia coli [2] and with Escherichia coli [3] was inactive. In addition, the results for the Activity in the assay on Staphylococcus aureus [4] and with Escherichia coli [5] were 102% and 100%, respectively. Besides, it took 50 µM to reach half-maximal inhibition in [6] (IC50).
Regarding `N#Cc1c(NC(=O)c2cc(S(=O)(=O)N3CCC(C(=O)O)CC3)c(Cl)cc2Cl)sc2c1CCCC2`, in the assay with Streptococcus pneumoniae, it took 64 µg/mL (≈ 118 µM) to inhibit growth (MIC). Moreover, the outcome with Staphylococcus aureus [1], in the assay on Escherichia coli [2] and in the assay on Escherichia coli [3] was inactive. Moreover, the figures for the Activity in the assay on Staphylococcus aureus [4] and in the assay on Escherichia coli [5] were 96% and 102%, respectively. The same molecule yielded an IC50 in [6] of 17.9 µM.
The molecule `CC(C)(C)OC(=O)N1CCc2c(sc(NC(=O)c3cc(S(=O)(=O)N4CCOCC4)c(Cl)cc3Cl)c2C#N)C1` yielded an MIC against Streptococcus pneumoniae of 128 µg/mL (≈ 213 µM). Also, the outcome in the assay with Staphylococcus aureus [1], in the assay on Escherichia coli [2] and with Escherichia coli [3] was inactive. The Activity in the assay on Staphylococcus aureus [4] was determined as 78%; with Escherichia coli [5] it was 88%. In assay [6], this molecule registered an IC50 of 19 µM.
With `CC1CCCCN1S(=O)(=O)c1cc(C(=O)Nc2sc3c(c2C#N)CCCC3)c(Cl)cc1Cl` (configuration not stated), in the assay with Streptococcus pneumoniae, the minimum inhibitory concentration (MIC) is over 128 µg/mL. Further, the outcome in the assay on Staphylococcus aureus [1], in the assay with Escherichia coli [2] and in the assay with Escherichia coli [3] was inactive. In addition, the values for the Activity in the assay with Staphylococcus aureus [4] and in the assay on Escherichia coli [5] were 103% and 107%, respectively. Besides, in assay [6], the concentration for half-maximal inhibition (IC50) amounted to 3.75 µM.
`CC(C)(C)OC(=O)N1CCC(CCN2CCc3c(sc(NC(=O)c4cc(S(=O)(=O)N5CCOCC5)c(Cl)cc4Cl)c3C#N)C2)CC1`: the outcome with Staphylococcus aureus [1], with Escherichia coli [2] and in the assay on Escherichia coli [3] was inactive.
For the molecule `COc1cc(CN2CCc3c(sc(NC(=O)c4cc(S(=O)(=O)N5CCOCC5)c(Cl)cc4Cl)c3C#N)C2)ccc1O`, the IC50 in assay [8] stood at 98 µM; in assay [6], 4.15 µM. Moreover, in the assay with Streptococcus pneumoniae, the minimal inhibitory concentration (MIC) is over 128 µg/mL. The outcome with Staphylococcus aureus [1], in the assay on Escherichia coli [2] and in the assay on Escherichia coli [3] was inactive. Moreover, in the assay on Staphylococcus aureus [4], the Activity was determined as 64%.
